pIC50: −log10 of the molar value. Activity calls are given as the source filed them. The calls are words filed in the database; no cut-off is given here.
How the values were obtained:
Human rhinovirus sp. [1] = assay: Concentration required to reduce Rhino virus type 9 induced plaque formation in HeLa cell culture to 50% of control; format: functional; details: read-out: ID50 (the source's name)
Summary of the method: (§1)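 HeLa monolayers were grown at 36 °C in Eagle's MEM with Earle's salts, 1% antibiotic and 7-10% heat-inactivated fetal calf serum, with serum cut to 1-2% for maintenance. Plaque reduction cultures were incubated 48-72 h at 33 °C. RV-1A was propagated in HeLa; RV-9 was ATCC VR489.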

Human rhinovirus sp. [2] = assay: Concentration required to reduce Rhino virus type 64 induced plaque formation in HeLa cell culture to 50% of control; format: functional; details: read-out: ID50 (the source's name); summary of the method: as §1
HeLa [3] = assay: Concentration required to reduce Rhino virus type 9 induced plaque formation in HeLa cell culture to 50% of control; The highest concentration tested failed to provide 50% protection.; format: functional; details: Homo sapiens, read-out: ID50 (the source's name)
Summary of the method: as §1, with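 “VR489. Plaque counts as % of compound-free control were plotted against log concentration, and the 50% point was found by linear regression.” for “VR489.”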

Human rhinovirus 1A = assay: Concentration required to reduce Rhino virus type 1A induced plaque formation in HeLa cell culture to 50% of control; format: functional; details: read-out: ID50 (the source's name); summary of the method: as §1
HeLa [4] = assay: Lowest concentration at which the effect on HeLa cell colony formation became apparent.; format: functional, Homo sapiens
Summary of the method: (§2)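 The assay scored effects of compound on the growth and morphology of HeLa cell colonies. HeLa stocks were kept in Eagle's MEM with Earle's salts, 1% antibiotic and 7-10% heat-inactivated fetal calf serum at 36 °C. The value is the lowest concentration at which a colony effect became apparent.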

HeLa [5] = assay: The cell growth inhibition ( CGI) concentration denotes the lowest concentration at which the effect on HeLa cell colony formation became apparent.; format: functional, Homo sapiens; summary of the method: as §2
HeLa [6] = assay: Concentration required to reduce Rhino virus type 1A induced plaque formation in HeLa cell culture to 50% of control; The highest concentration tested failed to provide 50% protection.; format: functional; details: Homo sapiens, read-out: ID50 (the source's name)
Summary of the method: as §1, with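 “VR489. Plaque counts as % of compound-free control were plotted against log concentration, and the 50% point was found by linear regression.” for “VR489.”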

HeLa [7] = assay: Concentration required to reduce Rhino virus type 64 induced plaque formation in HeLa cell culture to 50% of control; The highest concentration tested failed to provide 50% protection.; format: functional; details: Homo sapiens, read-out: ID50 (the source's name)
[8] = Activity against mengovirus.; No activity; format: functional
[9] = Activity against polio type 2; No activity; format: functional

Structure (SMILES) | pIC50 (Human rhinovirus sp. [1]) | pIC50 (Human rhinovirus sp. [2]) | pIC50 (Human rhinovirus 1A) | also measured
Clc1ccc(C2=CCc3cc(Br)cnc3O2)cc1Cl | 6.23 | 4.89 |  | pIC50 (HeLa [3]): < 4.85
Clc1cnc2c(c1)CCC(c1ccc(Cl)c(Cl)c1)O2 (stereo unspecified) | 6.54 | 7.52 | 7.22 | CGI (HeLa [4]): 16 µM
Clc1ccc(C2CCc3cc(Cl)cnc3O2)cc1 (stereo unspecified) | 6.19 | 6.96 | 6.15 | CGI (HeLa [4]): 35 µM
CS(=O)(=O)c1cnc2c(c1)CCC(c1ccc(Cl)cc1)O2 (stereo unspecified) | 5.85 | 6.60 | 5.85 | 
Clc1ccc(C2C=Cc3cc(Br)cnc3O2)cc1Cl (stereo unspecified) | 6.96 | 7.22 | 6.28 | CGI (HeLa [5]): 14 µM
CS(=O)(=O)c1cnc2c(c1)CCC(c1ccccc1)O2 (stereo unspecified) |  |  |  | pIC50 (HeLa [6]): < 4.77
CCCCSc1cnc2c(c1)CCC(c1ccc(Cl)c(Cl)c1)O2 (stereo unspecified) | 5.20 | 5.86 | 5.55 | 
C[S+]([O-])c1cnc2c(c1)CCC(c1ccc(Cl)c(Cl)c1)O2 (stereo unspecified) | 7.52 | 8.05 | 6.59 | 
Clc1ccc(C2C=Cc3cc(Cl)cnc3O2)cc1 (stereo unspecified) | 5.64 | 6.33 | 6.74 | CGI (HeLa [5]): 9 µM
Brc1cnc2c(c1)C=CC(c1ccccc1)O2 (stereo unspecified) |  |  | 5.83 | pIC50 (HeLa [3]): < 5.46; pIC50 (HeLa [7]): < 5.46
CSc1cnc2c(c1)CCC(c1ccc(Cl)c(Cl)c1)O2 (stereo unspecified) | 6.82 | 7.52 | 6.92 | CGI (HeLa [5]): 15 µM
Brc1cnc2c(c1)CCC(c1ccccc1)O2 (stereo unspecified) | 5.32 | 5.45 | 6.39 | 
Cc1ccc(C2CCc3cc(Br)cnc3O2)cc1 (stereo unspecified) | 6.41 | 6.64 | 7.15 | 
CS(=O)(=O)c1cnc2c(c1)CCC(c1ccc(Cl)c(Cl)c1)O2 (stereo unspecified) | 6.85 | 8.00 | 6.33 | CGI (HeLa [4]): 56 µM
Clc1ccc(C2CCc3cc(Br)cnc3O2)cc1 (stereo unspecified) | 7.52 | 7.52 | 7.52 | 
CC1(c2ccc(Cl)c(Cl)c2)CCc2cc(Cl)cnc2O1 (stereo unspecified) | 6.24 | 6.40 | 5.96 | 
Clc1ccc(C2CCc3cccnc3O2)cc1Cl (stereo unspecified) | 5.66 | 6.19 | 7.15 | 
Clc1ccc(C2CCc3cc(Br)cnc3O2)cc1Cl (stereo unspecified) | 6.66 | 7.22 | 7.52 | Activity [8]: inactive; Activity [9]: inactive; CGI (HeLa [4]): 28 µM

Source: ChEMBL document CHEMBL1123359, “3,4-Dihydro-2-phenyl-2H-pyrano[2,3-b]pyridines with potent antirhinovirus activity” (1986)
